Test results published in ChEMBL document CHEMBL3576854, “Northalrugosidine is a bisbenzyltetrahydroisoquinoline alkaloid from Thalictrum alpinum with in vivo antileishmanial activity” (J Nat Prod, 2015).
pIC50: −log10 of the molar value.

Assays:
[1] = Selectivity index, ratio of IC50 for HT-29 cells to IC50 for transgenic DsRed2 Leishmania donovani promastigotes strain LV82; format: toxicity, cell-based; conditions: human; read-out: Ratio IC50
How it was run: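 Ratio of the HT-29 cytotoxicity IC50 (72 h, sulforhodamine B) to the IC50 against DsRed2 L. donovani LV 82 promastigotes (72 h at 23 °C, flow cytometry).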

Mus musculus = experiment: Toxicity in BALB/c mouse at 2.8 to 70 mg/kg, iv after 2 weeks; format: organism-based; conditions: in vivo, 336 h, in the assay text read “2.8 to 11.1 mg/kg” for “2.8 to 70 mg/kg”
How it was run: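 Infected BALB/c mice (about 18 g) watched for overt toxicity over two weeks after one 100 µL iv dose in 10% DMSO/PBS: vehicle, test doses 2.8, 5.6 or 11.1 mg/kg, or sodium stibogluconate 70 mg/kg.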

HT-29 = experiment: Cytotoxicity against human HT-29 cells assessed as inhibition of cell survival after 72 hrs by sulforhodamine B assay; format: cell-based; conditions: HT-29, 72 h
How it was run: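 HT-29 cells, 9500 per well, exposed to a concentration series in triplicate for 72 h. Controls: 10% DMSO in water (negative) and paclitaxel in that carrier (positive).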

Leishmania donovani [2] = experiment: Antileishmanial activity against Leishmania donovani […] stain LV82 infected in iv dosed BALB/c mouse assessed as parasite burden reduction in spleen cells after 2 weeks of postinjection by Giemsa staining-light microscopy; format: functional, organism-based
How it was run: (§1)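 BALB/c mice infected by tail vein with 10^7 L. donovani LV 82 amastigotes; treated iv two weeks post-infection (100 µL; 2.8, 5.6 or 11.1 mg/kg in 10% DMSO/PBS; vehicle negative control; sodium stibogluconate 70 mg/kg positive control). Sacrificed two weeks later; liver and spleen weighed, impression smears MeOH-fixed, Giemsa-stained, amastigotes counted per 1000 host nuclei by light microscopy; LDU = organ weight (g) × that count.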

Leishmania donovani [3] = experiment: Antileishmanial activity against transgenic DsRed2 Leishmania donovani promastigotes strain LV82 assessed as parasite killing after 72 hrs by flow cytometry; format: functional, organism-based; conditions: LV82, 72 h
Leishmania donovani [4] = experiment: Antileishmanial activity against Leishmania donovani promastigotes stain LV82 infected in iv dosed BALB/c mouse assessed as parasite burden reduction in liver cells after 2 weeks of postinjection by Giemsa staining-light microscopy; format: functional, organism-based; how it was run: as §1

Structure (SMILES) | selectivity ratio [1] | Activity (Mus musculus) | pIC50 (HT-29) | inhibition (Leishmania donovani [2]) | pIC50 (Leishmania donovani [3]) | inhibition (Leishmania donovani [4])
COc1ccc2cc1Oc1ccc(cc1)C[C@H]1c3cc(OC)c(OC)c(c3CCN1C)Oc1c(O)c(OC)cc3c1[C@H](C2)NCC3 | 29.3 | Non-toxic | 5.09 | Dose-dependent effect | 6.55 | Dose-dependent effect
COc1ccc2cc1Oc1ccc(cc1)C[C@H]1c3cc(OC)c(OC)c(c3CCN1C)Oc1c(OC)c(OC)cc3c1[C@H](C2)N(C)CC3 [THALIDASINE] | 0.5 | – | 5.26 | – | 5.00 | –
COc1ccc2cc1Oc1ccc(cc1)C[C@H]1c3cc(OC)c(OC)c(c3CCN1C)Oc1c(O)c(OC)cc3c1[C@H](C2)N(C)CC3 [THALRUGOSIDINE] | 3.6 | – | 5.44 | – | 6.00 | –
